What is called IC50 is the concentration that gives 50% inhibition.

IC50 and inhibition data for 20 molecules are collected here from ChEMBL document CHEMBL3826943, “Design, synthesis and evaluation of 6-aryl-indenoisoquinolone derivatives dual targeting ERα and VEGFR-2 as anti-breast cancer agents” (Eur J Med Chem, 2016).

Activity calls are given as the source filed them. No cut-off for these calls is given here.

Test [1] addresses T1, Vascular endothelial growth factor receptor 2 (Homo sapiens, UniProt P35968).
The next test addresses T2, Estrogen receptor (Homo sapiens, UniProt P03372).
T2 sequence (P03372 whole entry): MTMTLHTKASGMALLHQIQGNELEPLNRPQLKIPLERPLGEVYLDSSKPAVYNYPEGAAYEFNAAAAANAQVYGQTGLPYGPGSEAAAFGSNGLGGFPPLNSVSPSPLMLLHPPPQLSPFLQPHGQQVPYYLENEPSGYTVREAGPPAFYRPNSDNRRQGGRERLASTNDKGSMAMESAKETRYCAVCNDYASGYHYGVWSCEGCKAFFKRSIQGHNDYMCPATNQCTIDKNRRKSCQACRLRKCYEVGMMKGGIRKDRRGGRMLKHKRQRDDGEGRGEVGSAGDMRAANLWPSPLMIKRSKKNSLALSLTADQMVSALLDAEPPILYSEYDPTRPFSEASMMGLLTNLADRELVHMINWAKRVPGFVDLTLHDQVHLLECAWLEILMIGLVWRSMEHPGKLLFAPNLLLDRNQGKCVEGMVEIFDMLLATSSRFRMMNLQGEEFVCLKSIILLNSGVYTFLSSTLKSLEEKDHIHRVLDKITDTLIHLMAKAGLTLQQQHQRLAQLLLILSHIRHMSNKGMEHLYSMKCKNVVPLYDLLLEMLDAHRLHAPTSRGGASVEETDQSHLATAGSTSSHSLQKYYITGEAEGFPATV
Nature of the test: Displacement of fluorescein-labeled estrogen ligand from recombinant ER-alpha (unknown origin) incubated for 2 hrs by fluorescence polarization assay. On the technique in general: In fluorescence polarisation assays a small probe gives low polarisation when free and higher when bound to something large.

Another test concerns MDA-MB-231. Nature of the test: Antiproliferative activity against human MDA-MB-231 cells incubated for 48 hrs by MTT assay. Format: functional, cell-based. The note with it: MDA-MB-231, 48 h. The essentials: (§1)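 Cells kept in RPMI1640 with 10% FBS, penicillin/streptomycin, 37 °C, 5% CO2. Seeded at 1×10^5/mL, allowed 24 h, then exposed to compound at 1×10^-4, 1×10^-5, 1×10^-6 and 1×10^-7 mol/L for 48 h; controls got medium with 1% DMSO. MTT added for 4 h in the dark, formazan dissolved in DMSO, absorbance at 490 nm used for IC50.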
In general terms: Tetrazolium dyes change colour on reduction, which living cells bring about.

A further test deals with HUVEC. Nature of the test: Antiangiogenic activity in HUVEC assessed as inhibition of cell proliferation incubated for 48 hrs by MTT assay. The note with it: Homo sapiens. Format: functional, cell-based. The essentials:
as §1

For a further test, the system named is MCF7. Kind of test: Antiproliferative activity against human MCF7 cells incubated for 48 hrs by MTT assay. It is filed as functional, cell-based. The note with it: MCF7, 48 h. The essentials:
as §1

Another test has as its system Ishikawa. Nature of the test: Antiproliferative activity against human Ishikawa cells incubated for 48 hrs by MTT assay. Format: functional, cell-based. The essentials: as §1
The target in test [2] is T1, Vascular endothelial growth factor receptor 2. Nature of the test: Inhibition of VEGFR2 in human MCF7 cells assessed as reduction in expression of phosphorylated VEGFR2 at 0.25 to 1 uM incubated for 24 hrs by Western blot analysis. Format: cell-based. In a few lines: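 MCF-7 cells treated 24 h, lysed on ice, protein quantified by BCA, equal loads separated on 12% SDS-PAGE and blotted to PVDF. Probed for p-VEGFR-2 and total VEGFR-2 overnight at 4 °C, HRP secondary 1 h at 37 °C, chemiluminescence on film. VEGFR-2 phosphorylation rate by densitometry, mean ± SD (n=3).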
A general note: In western blotting, separated proteins are transferred to a membrane and probed.

For test [3] the target is unchanged. Kind of test: Inhibition of VEGFR2 in HUVEC assessed as reduction in expression of phosphorylated VEGFR2 incubated for 24 hrs by Western blot analysis. It is filed as cell-based. The essentials:
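HUVEC treated 24 h, washed with PBS, lysed on ice in Tris/SDS/glycerol/β-mercaptoethanol buffer. Protein measured by BCA, equal amounts run on 12% SDS-PAGE, semi-dry transfer to PVDF. Primary antibodies (p-VEGFR-2, VEGFR-2) overnight at 4 °C, HRP secondary 1 h at 37 °C, ECL detection. Phosphorylation rate by densitometry, mean ± SD, n=3.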

Test [4] has the same target. The settings on record: HUVEC, at 1 µM.
The target is the same in test [5]. The settings on record: MCF7, at 1 µM.
The target is the same in test [6]. The settings on record: MCF7, at 1 µM. This is another data set of the same source.

T1 sequence (P35968 whole entry): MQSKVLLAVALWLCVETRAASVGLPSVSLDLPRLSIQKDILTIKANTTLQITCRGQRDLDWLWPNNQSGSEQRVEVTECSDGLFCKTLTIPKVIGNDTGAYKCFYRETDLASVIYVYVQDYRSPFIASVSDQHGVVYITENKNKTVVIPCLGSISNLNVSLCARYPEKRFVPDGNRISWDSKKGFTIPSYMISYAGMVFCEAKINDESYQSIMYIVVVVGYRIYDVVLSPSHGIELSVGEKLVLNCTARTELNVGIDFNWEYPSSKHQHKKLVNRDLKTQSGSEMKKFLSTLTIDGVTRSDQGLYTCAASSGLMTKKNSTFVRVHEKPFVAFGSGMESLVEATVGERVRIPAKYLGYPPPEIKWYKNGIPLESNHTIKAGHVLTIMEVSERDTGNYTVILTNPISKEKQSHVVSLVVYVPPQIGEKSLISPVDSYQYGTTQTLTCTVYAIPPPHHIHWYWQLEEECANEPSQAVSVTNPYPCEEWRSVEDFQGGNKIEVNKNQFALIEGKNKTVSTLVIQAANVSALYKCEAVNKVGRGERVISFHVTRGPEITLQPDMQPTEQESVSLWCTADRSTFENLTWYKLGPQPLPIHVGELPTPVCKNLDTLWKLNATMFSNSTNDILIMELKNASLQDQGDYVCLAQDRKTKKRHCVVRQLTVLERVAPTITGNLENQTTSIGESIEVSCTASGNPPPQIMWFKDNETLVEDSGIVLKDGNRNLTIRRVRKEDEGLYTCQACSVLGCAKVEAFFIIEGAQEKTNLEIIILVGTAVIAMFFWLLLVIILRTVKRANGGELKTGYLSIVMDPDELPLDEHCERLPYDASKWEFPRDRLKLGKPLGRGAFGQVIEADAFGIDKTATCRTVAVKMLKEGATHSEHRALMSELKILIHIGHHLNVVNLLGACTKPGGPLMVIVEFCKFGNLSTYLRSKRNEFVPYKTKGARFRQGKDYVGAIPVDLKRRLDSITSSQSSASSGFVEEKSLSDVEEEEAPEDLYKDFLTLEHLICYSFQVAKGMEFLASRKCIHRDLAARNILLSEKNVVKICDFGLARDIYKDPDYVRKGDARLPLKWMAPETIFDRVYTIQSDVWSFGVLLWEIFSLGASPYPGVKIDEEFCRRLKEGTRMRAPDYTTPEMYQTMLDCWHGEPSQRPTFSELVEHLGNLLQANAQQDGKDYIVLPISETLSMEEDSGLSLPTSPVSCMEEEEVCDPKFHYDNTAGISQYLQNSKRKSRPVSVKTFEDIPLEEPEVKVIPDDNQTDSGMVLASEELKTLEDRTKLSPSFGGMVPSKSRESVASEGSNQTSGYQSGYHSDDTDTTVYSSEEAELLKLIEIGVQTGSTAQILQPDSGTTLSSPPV

Take `O=C1c2cc(O)ccc2-c2c1c1ccc(O)cc1c(=O)n2-c1ccc(OCCN2CCCCC2)cc1`: the IC50 amounted to 0.25 µM in test [1] (read-out: IC50); 3.4 µM on Estrogen receptor; 0.8 µM in the test on MDA-MB-231; 1.3 µM in the test with HUVEC; 1.1 µM in the test on MCF7; 4.3 µM in the test on Ishikawa.
In the case of `COc1ccc2c(c1)C(=O)c1c-2n(-c2ccc(OCCN3CCOCC3)cc2)c(=O)c2cc(OC)ccc12`, the IC50 entry in test [1] was “Not Active”; on Estrogen receptor it was more than 100 µM; in the test with MDA-MB-231, more than 100 µM; in the test on HUVEC, more than 100 µM; with MCF7, more than 100 µM; in the test on Ishikawa, more than 100 µM.
As for `O=C1c2cc(O)ccc2-c2c1c1ccc(O)cc1c(=O)n2-c1ccc(OCCN2CCOCC2)cc1`, the concentration for half-maximal inhibition (IC50) result in [1] is “Not Active”; at Estrogen receptor, 19.8 µM; in the test with MDA-MB-231, more than 100 µM; in the test on HUVEC, more than 100 µM; in the test with MCF7, more than 100 µM; in the test with Ishikawa, more than 100 µM.
As to `CCN(CC)CCNC(=O)c1c(C)[nH]c(/C=C2\C(=O)Nc3ccc(F)cc32)c1C` [SUNITINIB], the IC50 with HUVEC came out at 0.8 µM.
On to `CC/C(=C(\c1ccccc1)c1ccc(OCCN(C)C)cc1)c1ccccc1` [TAMOXIFEN], for which the results for the 50% inhibitory concentration (IC50) in the test with MDA-MB-231, in the test with MCF7 and with Ishikawa were 13.9 µM, 5.3 µM and 6 µM, respectively.
Take `CCN(CC)CCOc1ccc(-n2c3c(c4ccc(O)cc4c2=O)C(=O)c2cc(O)ccc2-3)cc1`: the IC50 in test [1] (read-out: IC50) was found to be 0.12 µM; on Estrogen receptor, 6.7 µM; in the test on MDA-MB-231, 1 µM; with HUVEC, 1.8 µM; with MCF7 it was 0.8 µM; in the test on Ishikawa it was 4 µM.
`COc1ccc2c(c1)C(=O)c1c-2n(-c2ccc(OCCCN3CCOCC3)cc2)c(=O)c2cc(OC)ccc12`: the half-inhibitory concentration (IC50) result in test [1] was “Not Active”; at Estrogen receptor it was more than 100 µM; in the test with MDA-MB-231, more than 100 µM; in the test with HUVEC it was more than 100 µM; in the test on MCF7 it was more than 100 µM; with Ishikawa, more than 100 µM.
Turning to `COc1ccc2c(c1)C(=O)c1c-2n(-c2ccc(OCCN3CCN(C)CC3)cc2)c(=O)c2cc(OC)ccc12`, the IC50 result was “Not Active” in test [1]; 23.3 µM at Estrogen receptor; more than 100 µM in the test on MDA-MB-231; 12 µM in the test on HUVEC; 1.1 µM in the test on MCF7; 10.9 µM in the test on Ishikawa.
On to `O=C1c2cc(O)ccc2-c2c1c1ccc(O)cc1c(=O)n2-c1ccc(OCCN2CCCC2)cc1`, for which the inhibition entry in [2], in test [4], in test [5] and in test [6] was “Active” each time. The IC50 in test [1] (read-out: IC50) was determined as 0.099 µM; on Estrogen receptor it was 7.2 µM; in the test with MDA-MB-231 it was 0.5 µM; in the test with HUVEC it was 0.8 µM; with MCF7 it was 1.2 µM; in the test on Ishikawa, 8.2 µM. Further, the inhibition result in test [3] was “Dose-dependent effect”.
For `COc1ccc2c(c1)C(=O)c1c-2n(-c2ccc(OCCN(C)C)cc2)c(=O)c2cc(OC)ccc12`, the IC50 in test [1] (read-out: IC50) worked out at 3.9 µM; on Estrogen receptor, 24.4 µM; with MDA-MB-231, 1.1 µM; with HUVEC, 35.6 µM; in the test on MCF7 it was 1.1 µM; with Ishikawa, 10.6 µM.
`CN1CCN(CCOc2ccc(-n3c4c(c5ccc(O)cc5c3=O)C(=O)c3cc(O)ccc3-4)cc2)CC1`: the IC50 result in [1] is “Not Active”; on Estrogen receptor, 10.6 µM; in the test with MDA-MB-231 it was 4.1 µM; in the test on HUVEC, 1.1 µM; in the test on MCF7 it was 2.5 µM; in the test with Ishikawa it was 6.1 µM.
Turning to `CCN(CC)CCOc1ccc(-n2c3c(c4ccc(OC)cc4c2=O)C(=O)c2cc(OC)ccc2-3)cc1`, the IC50 in test [1] (read-out: IC50) was found to be 1.03 µM; on Estrogen receptor, 18.7 µM; in the test on MDA-MB-231 it was 1.3 µM; in the test on HUVEC, 11.4 µM; in the test with MCF7, 0.7 µM; with Ishikawa, 6.7 µM.
Turning to `COc1ccc2c(c1)C(=O)c1c-2n(-c2ccc(OCCN3CCCCC3)cc2)c(=O)c2cc(OC)ccc12`, the IC50 entry in test [1] was “Not Active”; at Estrogen receptor, 24.9 µM; in the test on MDA-MB-231 it was 2.8 µM; in the test on HUVEC, more than 100 µM; in the test with MCF7, 0.3 µM; in the test on Ishikawa it was 9.6 µM.
Consider `COc1ccc2c(c1)C(=O)c1c-2n(-c2ccc(OCCCN3CCCC3)cc2)c(=O)c2cc(OC)ccc12`, for which the IC50 entry in test [1] was “Not Active”; at Estrogen receptor, 40.3 µM; in the test with MDA-MB-231, 3 µM; in the test with HUVEC it was 5.1 µM; in the test with MCF7 it was 3.2 µM; with Ishikawa, 12.8 µM.
For the molecule `CCN(CC)CCCOc1ccc(-n2c3c(c4ccc(OC)cc4c2=O)C(=O)c2cc(OC)ccc2-3)cc1`, the IC50 result is “Not Active” in test [1]; 39.8 µM on Estrogen receptor; 1.5 µM in the test with MDA-MB-231; 16 µM in the test with HUVEC; 2.3 µM in the test on MCF7; 4.1 µM in the test with Ishikawa.
As to `COc1ccc2c(c1)C(=O)c1c-2n(-c2ccc(OCCCN(C)C)cc2)c(=O)c2cc(OC)ccc12`, the IC50 entry in test [1] was “Not Active”; on Estrogen receptor, 39.4 µM; in the test with MDA-MB-231, 0.6 µM; in the test on HUVEC it was 25 µM; in the test on MCF7, 1.4 µM; with Ishikawa, 9.6 µM.
Take `COc1ccc2c(c1)C(=O)c1c-2n(-c2ccc(OCCCN3CCCCC3)cc2)c(=O)c2cc(OC)ccc12`: the half-maximal inhibitory concentration (IC50) result is “Not Active” in test [1]; 38.3 µM at Estrogen receptor; 21.7 µM in the test with MDA-MB-231; more than 100 µM with HUVEC; 7.8 µM in the test with MCF7; 4.5 µM with Ishikawa.
With `COc1ccc2c(c1)C(=O)c1c-2n(-c2ccc(OCCN3CCCC3)cc2)c(=O)c2cc(OC)ccc12`, the IC50 entry in test [1] was “Not Active”; at Estrogen receptor, 17.7 µM; with MDA-MB-231, 0.7 µM; in the test with HUVEC, more than 100 µM; in the test with MCF7 it was 0.7 µM; with Ishikawa it was 8.7 µM.
With `COc1ccc2c(c1)C(=O)c1c-2n(-c2ccc(OCCCN3CCN(C)CC3)cc2)c(=O)c2cc(OC)ccc12`, the IC50 entry was “Not Active” in test [1]; 35.2 µM at Estrogen receptor; more than 100 µM in the test on MDA-MB-231; more than 100 µM with HUVEC; more than 100 µM with MCF7; more than 100 µM in the test with Ishikawa.
`CN(C)CCOc1ccc(-n2c3c(c4ccc(O)cc4c2=O)C(=O)c2cc(O)ccc2-3)cc1`: the IC50 worked out at 0.33 µM in [1] (read-out: IC50); 7.6 µM on Estrogen receptor; 3.3 µM in the test on MDA-MB-231; 4.6 µM in the test with HUVEC; 3.8 µM in the test on MCF7; 5.1 µM with Ishikawa.
